# Reference: ChEMBL document CHEMBL1156877, “Discovery of 6-benzyloxyquinolines as c-Met selective kinase inhibitors” (Bioorg Med Chem Lett, 2010)
# How the values were obtained:
# DU-145 = experiment: Cytotoxicity against human DU145 cells after 96 hrs by WST8 assay; conditions: DU-145, 96 h
# Calu-6 = experiment: Cytotoxicity against human Calu6 cells after 96 hrs by WST8 assay; conditions: Calu-6, 96 h
# A549 = experiment: Cytotoxicity against human A549 cells after 96 hrs by WST8 assay; conditions: A549, 96 h
# NCI-H460 = experiment: Cytotoxicity against human NCI-H460 cells after 96 hrs by WST8 assay; conditions: NCI-H460, 96 h
# MKN-28 = experiment: Cytotoxicity against human MKN28 cells after 96 hrs by WST8 assay; conditions: MKN-28, 96 h
# [1] = molecular target: Tyrosine-protein kinase Yes (Homo sapiens, UniProt P07947); experiment: Inhibition of recombinant YES by TR-FRET assay
# Sequence of Tyrosine-protein kinase Yes (P07947 whole entry): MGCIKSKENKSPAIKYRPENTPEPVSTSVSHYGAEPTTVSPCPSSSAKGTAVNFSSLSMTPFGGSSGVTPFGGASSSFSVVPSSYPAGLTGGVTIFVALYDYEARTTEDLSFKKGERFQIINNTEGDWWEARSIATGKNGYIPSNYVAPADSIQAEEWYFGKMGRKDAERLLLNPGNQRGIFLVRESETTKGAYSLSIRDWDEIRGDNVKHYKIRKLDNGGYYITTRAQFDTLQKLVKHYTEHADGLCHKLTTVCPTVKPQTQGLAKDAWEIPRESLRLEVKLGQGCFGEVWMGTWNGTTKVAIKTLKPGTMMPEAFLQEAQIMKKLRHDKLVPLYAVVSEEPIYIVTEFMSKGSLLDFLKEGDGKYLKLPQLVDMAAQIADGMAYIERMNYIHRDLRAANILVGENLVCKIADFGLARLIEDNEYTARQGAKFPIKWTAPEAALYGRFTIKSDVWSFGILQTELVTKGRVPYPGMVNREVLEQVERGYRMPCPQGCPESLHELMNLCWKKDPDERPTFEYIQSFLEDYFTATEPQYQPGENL
# Summary of the method: (§1)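 Recombinant tyrosine kinase incubated with test compound and substrate peptide/ATP for 90 min at 30 °C; enzyme amount, ATP level, substrate and cation vary by kinase. Reaction stopped, then TR-FRET reagent with europium-labelled anti-phospho-substrate antibody added for 5 min at room temperature; substrate phosphorylation read as time-resolved fluorescence.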
# HUVEC = experiment: Inhibition of HGF-induced proliferation of HUVEC after 96 hrs by WST8 assay; conditions: Homo sapiens
# MKN-45 = experiment: Cytotoxicity against human MKN45 cells after 96 hrs by WST8 assay; format: functional, cell-based; conditions: MKN-45, 96 h
# Summary of the method: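 Tumour cells exposed to a range of compound concentrations for 96 h; cytotoxicity read with WST-8 cell counting kit.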
# [2] = molecular target: Cyclin-dependent kinase 2 (Homo sapiens, UniProt P24941); experiment: Inhibition of recombinant CDK2 by IMAP assay
# Summary of the method: (§2)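 Recombinant enzyme mixed with test compound and substrate peptide/ATP solution, incubated 90 min at 30 °C; enzyme quantity, ATP, substrate and cation set per kinase. IMAP reagent then added for 5 min at room temperature, and peptide phosphorylation quantified by fluorescence polarization.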
# [3] = Solubility in fasted state simulated intestinal fluid; format: physicochemical
# T47D = experiment: Cytotoxicity against human T47D cells after 96 hrs by WST8 assay
# [4] = molecular target: Fibroblast growth factor receptor 2 (Homo sapiens, UniProt P21802); experiment: Inhibition of recombinant FGFR2 by TR-FRET assay; summary of the method: as §1
# Sequence of Fibroblast growth factor receptor 2 (P21802 whole entry): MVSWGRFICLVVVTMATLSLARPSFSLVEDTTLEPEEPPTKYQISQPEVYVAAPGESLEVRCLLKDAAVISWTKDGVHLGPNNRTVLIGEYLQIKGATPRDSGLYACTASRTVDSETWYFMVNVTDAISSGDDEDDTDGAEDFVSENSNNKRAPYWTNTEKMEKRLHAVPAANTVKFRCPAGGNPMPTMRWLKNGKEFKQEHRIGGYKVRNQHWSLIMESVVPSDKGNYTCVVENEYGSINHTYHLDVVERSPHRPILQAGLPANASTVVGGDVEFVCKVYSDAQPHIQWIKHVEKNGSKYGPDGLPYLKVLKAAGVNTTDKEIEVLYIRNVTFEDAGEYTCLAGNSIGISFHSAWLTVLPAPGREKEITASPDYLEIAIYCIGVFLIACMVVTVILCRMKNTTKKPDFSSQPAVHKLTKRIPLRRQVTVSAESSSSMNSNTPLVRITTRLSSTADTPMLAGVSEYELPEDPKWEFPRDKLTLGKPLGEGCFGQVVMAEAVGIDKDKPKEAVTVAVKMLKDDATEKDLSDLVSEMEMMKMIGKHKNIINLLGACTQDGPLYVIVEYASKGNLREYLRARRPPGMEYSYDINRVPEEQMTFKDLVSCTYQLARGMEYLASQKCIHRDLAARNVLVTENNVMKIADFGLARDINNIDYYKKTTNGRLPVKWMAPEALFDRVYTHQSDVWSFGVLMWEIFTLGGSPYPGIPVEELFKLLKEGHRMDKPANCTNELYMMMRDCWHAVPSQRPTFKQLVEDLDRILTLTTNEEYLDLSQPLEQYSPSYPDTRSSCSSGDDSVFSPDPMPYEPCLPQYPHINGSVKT
# Aurora kinase A = molecular target: T1, Aurora kinase A (Homo sapiens, UniProt O14965); experiment: Inhibition of recombinant Aurora A by IMAP assay; summary of the method: as §2
# T1 sequence (O14965 whole entry): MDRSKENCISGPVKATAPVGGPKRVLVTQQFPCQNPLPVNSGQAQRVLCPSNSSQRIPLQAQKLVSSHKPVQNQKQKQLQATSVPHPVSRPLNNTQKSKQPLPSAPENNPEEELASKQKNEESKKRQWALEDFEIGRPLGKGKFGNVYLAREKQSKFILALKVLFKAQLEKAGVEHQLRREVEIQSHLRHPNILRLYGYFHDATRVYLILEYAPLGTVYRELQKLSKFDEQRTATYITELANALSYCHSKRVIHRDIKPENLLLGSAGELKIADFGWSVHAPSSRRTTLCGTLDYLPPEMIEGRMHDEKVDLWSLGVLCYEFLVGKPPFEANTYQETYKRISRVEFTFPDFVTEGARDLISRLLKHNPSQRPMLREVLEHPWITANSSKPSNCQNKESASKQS
# NCI-N87 = experiment: Cytotoxicity against human NCI-N87 cells after 96 hrs by WST8 assay; conditions: NCI-N87, 96 h
# BXPC-3 = experiment: Cytotoxicity against human BxPC3 cells after 96 hrs by WST8 assay; conditions: BXPC-3, 96 h
# [5] = molecular target: Protein-tyrosine kinase 6 (Homo sapiens, UniProt Q13882); experiment: Inhibition of recombinant BRK by TR-FRET assay; summary of the method: as §1
# Sequence of Protein-tyrosine kinase 6 (Q13882 whole entry): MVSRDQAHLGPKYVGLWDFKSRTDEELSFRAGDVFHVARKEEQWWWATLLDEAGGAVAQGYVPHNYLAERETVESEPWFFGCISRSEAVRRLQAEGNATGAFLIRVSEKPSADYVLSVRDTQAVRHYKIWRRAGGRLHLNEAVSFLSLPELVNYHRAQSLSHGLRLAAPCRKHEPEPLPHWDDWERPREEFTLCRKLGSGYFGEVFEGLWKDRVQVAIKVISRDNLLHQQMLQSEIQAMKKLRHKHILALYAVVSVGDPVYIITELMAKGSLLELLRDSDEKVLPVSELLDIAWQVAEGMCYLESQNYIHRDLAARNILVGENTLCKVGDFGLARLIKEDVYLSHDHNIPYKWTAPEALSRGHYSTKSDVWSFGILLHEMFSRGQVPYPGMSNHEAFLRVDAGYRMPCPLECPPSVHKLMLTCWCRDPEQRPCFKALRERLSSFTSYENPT
# [6] = Inhibition of recombinant PDGFR by TR-FRET assay; summary of the method: as §1
# [7] = molecular target: Tyrosine-protein kinase ABL1 (Homo sapiens, UniProt P00519); experiment: Inhibition of recombinant Abl by TR-FRET assay; summary of the method: as §1
# Sequence of Tyrosine-protein kinase ABL1 (P00519 whole entry): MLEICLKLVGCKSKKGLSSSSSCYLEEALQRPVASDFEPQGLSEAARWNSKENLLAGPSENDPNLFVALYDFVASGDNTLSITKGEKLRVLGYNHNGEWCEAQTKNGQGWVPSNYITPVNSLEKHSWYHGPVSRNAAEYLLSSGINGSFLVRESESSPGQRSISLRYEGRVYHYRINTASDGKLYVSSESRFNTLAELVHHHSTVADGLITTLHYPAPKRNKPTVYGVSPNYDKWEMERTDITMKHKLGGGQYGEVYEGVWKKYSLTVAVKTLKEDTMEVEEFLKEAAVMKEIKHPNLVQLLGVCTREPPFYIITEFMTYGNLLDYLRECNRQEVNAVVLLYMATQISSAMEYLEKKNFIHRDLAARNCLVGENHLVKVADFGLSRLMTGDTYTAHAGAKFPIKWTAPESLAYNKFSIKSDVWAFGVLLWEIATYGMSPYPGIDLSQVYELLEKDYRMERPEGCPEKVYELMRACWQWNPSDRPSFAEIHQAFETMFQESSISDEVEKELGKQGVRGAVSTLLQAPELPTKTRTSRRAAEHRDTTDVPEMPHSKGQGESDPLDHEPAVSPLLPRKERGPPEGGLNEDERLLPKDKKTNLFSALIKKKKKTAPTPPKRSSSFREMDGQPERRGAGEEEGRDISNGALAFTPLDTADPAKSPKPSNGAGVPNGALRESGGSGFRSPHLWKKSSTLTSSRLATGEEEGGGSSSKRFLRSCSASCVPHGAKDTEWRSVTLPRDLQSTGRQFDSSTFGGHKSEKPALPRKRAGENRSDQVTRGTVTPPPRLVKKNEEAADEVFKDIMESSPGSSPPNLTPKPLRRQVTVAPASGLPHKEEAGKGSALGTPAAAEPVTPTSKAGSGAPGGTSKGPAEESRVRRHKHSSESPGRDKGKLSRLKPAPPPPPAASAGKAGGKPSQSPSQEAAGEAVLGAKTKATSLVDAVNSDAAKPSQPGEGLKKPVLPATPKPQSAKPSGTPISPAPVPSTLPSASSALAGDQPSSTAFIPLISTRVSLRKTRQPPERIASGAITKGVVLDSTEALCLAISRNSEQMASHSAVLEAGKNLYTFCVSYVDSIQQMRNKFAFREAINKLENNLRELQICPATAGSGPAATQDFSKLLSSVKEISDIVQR
# [8] = molecular target: Tyrosine-protein kinase Fyn (Homo sapiens, UniProt P06241); experiment: Inhibition of recombinant Fyn by TR-FRET assay; summary of the method: as §1
# Sequence of Tyrosine-protein kinase Fyn (P06241 whole entry): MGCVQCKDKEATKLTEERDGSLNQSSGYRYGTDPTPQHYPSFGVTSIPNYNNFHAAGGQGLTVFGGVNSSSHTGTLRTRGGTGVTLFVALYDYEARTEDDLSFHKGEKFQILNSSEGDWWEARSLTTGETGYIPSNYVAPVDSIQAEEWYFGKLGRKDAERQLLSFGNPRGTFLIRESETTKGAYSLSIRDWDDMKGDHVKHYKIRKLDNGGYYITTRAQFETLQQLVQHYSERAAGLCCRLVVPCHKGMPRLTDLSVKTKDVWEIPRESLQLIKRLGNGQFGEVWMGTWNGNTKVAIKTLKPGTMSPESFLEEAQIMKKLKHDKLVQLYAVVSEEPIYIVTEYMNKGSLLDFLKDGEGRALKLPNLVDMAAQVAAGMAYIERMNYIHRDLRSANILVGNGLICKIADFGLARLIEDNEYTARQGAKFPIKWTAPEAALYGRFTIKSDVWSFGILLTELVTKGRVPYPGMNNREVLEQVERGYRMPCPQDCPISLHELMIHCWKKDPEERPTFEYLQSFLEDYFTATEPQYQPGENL
# [9] = molecular target: T2, Receptor-type tyrosine-protein kinase FLT3 (Homo sapiens, UniProt P36888); experiment: Inhibition of recombinant Flt3 by TR-FRET assay; summary of the method: as §1
# T2 sequence (P36888 whole entry): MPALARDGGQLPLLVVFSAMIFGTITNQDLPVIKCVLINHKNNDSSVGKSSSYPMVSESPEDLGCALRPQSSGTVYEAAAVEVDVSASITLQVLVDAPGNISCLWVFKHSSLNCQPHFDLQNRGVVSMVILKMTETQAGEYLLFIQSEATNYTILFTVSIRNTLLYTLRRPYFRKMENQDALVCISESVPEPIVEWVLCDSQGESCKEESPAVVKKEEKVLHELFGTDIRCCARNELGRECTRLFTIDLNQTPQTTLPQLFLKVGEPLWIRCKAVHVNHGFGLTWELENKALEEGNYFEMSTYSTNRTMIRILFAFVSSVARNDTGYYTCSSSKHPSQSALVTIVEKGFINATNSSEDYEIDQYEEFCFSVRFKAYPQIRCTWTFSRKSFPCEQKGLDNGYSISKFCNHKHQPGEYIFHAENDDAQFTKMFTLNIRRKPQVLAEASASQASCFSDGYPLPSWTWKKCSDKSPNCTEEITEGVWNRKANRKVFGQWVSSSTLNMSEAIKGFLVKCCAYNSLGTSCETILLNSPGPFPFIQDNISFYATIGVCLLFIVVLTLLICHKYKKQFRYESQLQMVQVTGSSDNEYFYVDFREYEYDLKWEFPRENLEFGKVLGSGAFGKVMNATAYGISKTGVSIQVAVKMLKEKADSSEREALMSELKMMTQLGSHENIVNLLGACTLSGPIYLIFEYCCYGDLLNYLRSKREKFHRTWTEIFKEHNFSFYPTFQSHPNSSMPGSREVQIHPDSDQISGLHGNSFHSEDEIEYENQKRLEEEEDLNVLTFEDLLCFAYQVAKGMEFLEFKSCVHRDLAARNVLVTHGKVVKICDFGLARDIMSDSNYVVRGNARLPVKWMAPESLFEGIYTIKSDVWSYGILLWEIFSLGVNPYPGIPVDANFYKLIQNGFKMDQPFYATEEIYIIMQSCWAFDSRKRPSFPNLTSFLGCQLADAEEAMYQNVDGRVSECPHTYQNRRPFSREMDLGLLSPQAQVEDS
# Insulin receptor = Insulin receptor (Homo sapiens, UniProt P06213); experiment: Inhibition of recombinant InsR by TR-FRET assay
# Sequence of Insulin receptor (P06213 28-758 limits assumed): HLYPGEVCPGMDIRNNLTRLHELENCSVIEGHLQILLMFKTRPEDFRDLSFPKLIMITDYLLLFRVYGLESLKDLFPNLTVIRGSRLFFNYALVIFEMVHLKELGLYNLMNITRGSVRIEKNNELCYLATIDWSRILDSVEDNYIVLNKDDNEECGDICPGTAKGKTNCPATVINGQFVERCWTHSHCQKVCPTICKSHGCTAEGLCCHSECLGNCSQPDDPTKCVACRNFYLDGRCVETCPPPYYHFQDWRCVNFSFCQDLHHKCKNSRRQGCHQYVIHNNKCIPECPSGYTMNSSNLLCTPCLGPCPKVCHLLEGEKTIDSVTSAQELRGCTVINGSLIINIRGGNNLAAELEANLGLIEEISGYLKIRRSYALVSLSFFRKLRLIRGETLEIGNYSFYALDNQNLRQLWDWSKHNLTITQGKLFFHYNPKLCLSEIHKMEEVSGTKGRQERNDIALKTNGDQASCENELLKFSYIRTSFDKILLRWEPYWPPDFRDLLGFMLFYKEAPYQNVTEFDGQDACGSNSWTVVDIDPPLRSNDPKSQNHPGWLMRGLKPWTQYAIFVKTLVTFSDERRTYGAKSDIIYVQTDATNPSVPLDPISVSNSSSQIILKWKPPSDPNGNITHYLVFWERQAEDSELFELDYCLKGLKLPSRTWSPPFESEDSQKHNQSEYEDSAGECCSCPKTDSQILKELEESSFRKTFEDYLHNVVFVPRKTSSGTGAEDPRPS
# Sequence of Insulin receptor (P06213 763-1382 limits assumed): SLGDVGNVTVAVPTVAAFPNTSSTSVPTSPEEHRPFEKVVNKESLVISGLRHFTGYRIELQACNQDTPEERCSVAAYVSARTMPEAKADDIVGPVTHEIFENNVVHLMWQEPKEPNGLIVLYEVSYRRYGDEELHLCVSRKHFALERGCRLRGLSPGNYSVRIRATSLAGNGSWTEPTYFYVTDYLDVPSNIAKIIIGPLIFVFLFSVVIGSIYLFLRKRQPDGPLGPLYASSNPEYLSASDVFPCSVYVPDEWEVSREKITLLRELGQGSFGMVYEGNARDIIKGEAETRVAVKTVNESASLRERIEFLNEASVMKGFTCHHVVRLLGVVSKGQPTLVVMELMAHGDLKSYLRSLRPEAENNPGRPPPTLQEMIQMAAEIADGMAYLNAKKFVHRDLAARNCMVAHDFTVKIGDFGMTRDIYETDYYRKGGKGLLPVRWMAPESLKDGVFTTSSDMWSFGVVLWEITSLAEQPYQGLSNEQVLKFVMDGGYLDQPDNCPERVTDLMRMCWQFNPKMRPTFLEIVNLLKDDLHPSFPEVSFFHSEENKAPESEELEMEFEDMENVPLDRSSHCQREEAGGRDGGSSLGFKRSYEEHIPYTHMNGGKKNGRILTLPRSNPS
# CAPAN-1 = experiment: Cytotoxicity against human Capan1 cells after 96 hrs by WST8 assay; conditions: CAPAN-1, 96 h
smiles,measurement,setting,value
C[C@@H](Oc1ccc2ncc(C3CC3C(N)=O)cc2c1)c1c(Cl)ccc(F)c1Cl (some centres not stated),IC50,DU-145,> 1 µM
same,IC50,Calu-6,> 1 µM
same,IC50,A549,> 1 µM
same,IC50,NCI-H460,> 1 µM
same,IC50,MKN-28,> 1 µM
same,IC50,[1],> 50 µM
same,IC50,HUVEC,0.3 µM
same,IC50,MKN-45,0.093 µM
same,IC50,[2],> 50 µM
same,solubility,[3],345 µg/mL
same,IC50,T47D,> 1 µM
same,IC50,[4],12 µM
same,IC50,Aurora kinase A,22 µM
same,IC50,NCI-N87,> 1 µM
same,IC50,BXPC-3,> 1 µM
same,IC50,[5],> 50 µM
same,IC50,[6],> 50 µM
same,IC50,[7],> 50 µM
same,IC50,[8],25 µM
same,IC50,[9],15 µM
same,IC50,Insulin receptor,> 50 µM
same,IC50,CAPAN-1,> 1 µM
